From PubChem BioAssay
Rin1 Abl inh = inhibitors of human Rin1-Abl protein interaction; P00519+Q13671; inhibition, % at 7.35 µM; TR-FRET Rin1/Abl binding, biochemical; actives 0.4% (n = 360,000); in the data active = inhibition above about 5%, passing the limit was not always enough
Rpn11 inh = inhibitors of human proteasome Rpn11; human 26S proteasome, Ub4-pepOG fluorescence polarization; 20S core pre-blocked with epoxomicin; inhibition, % at 20 µM; actives 0.59% (n = 360,000); AID 588493;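 active = inhibition at 20 µM, scaled to each plate's controls, above about 33%, limit read from the data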
HNF4A DNA FP = change in binding of human HNF4 alpha to DNA. activity change, % at 10 µM. actives 0.3% (n = 360,000). HNF4a-FITC DNA binding, fluorescence polarization, 1 h; in the data active = activity change above about 30%, passing the limit was not always enough
CSN deneddyl inh = blocks human CSN-mediated cullin deneddylation; Q92905; Purified CSN, SCF-Nedd8-OG deneddylation, fluorescence polarization; inhibition, % at 12.5 µM; actives 0.38% (n = 360,000);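 active = pattern-corrected inhibition above about 35%, with an unprinted fluorescence ratio check between 0.5 and 1.5, limit read from the data, passing the limit was not always enough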
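Test system: purified human Csn5 enzyme expressed in HEK293T cells. Amount: 0.24 nM enzyme. Reagent: SCFSkp2-Nedd8OG substrate at 10 nM final. Schedule: 90 min incubation of compound, enzyme and substrate at room temperature. Detection: fluorescence polarization. Read-out: % inhibition of substrate cleavage by Csn5.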
TPT1 inhibitor = blocks Candida albicans tRNA 2'-phosphotransferase; recombinant caTPT1, FP RNA substrate dephosphorylation; inhibition, % at 5 µM; actives 0.81% (n = 300,000); AID 1962;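 active = inhibition above the mean of all tested compounds plus 3 SD, set per screening campaign, cut at about 24% in these data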
Neddyl block = cullin neddylation inhibition | P61081+Q13564 | AID 651699 | actives 0.58% (n = 360,000) | TR-FRET cullin neddylation, biochemical | inhibition, % at 25 µM; in the data active = inhibition above about 36%
TPT1 inh confirm = TPT1 (C. albicans) inhibition, confirmation; shares compounds with TPT1 inhibitor; recombinant caTPT1, fluorescence polarization, RNase T1 coupled; inhibition, % at 5 µM; AID 2149; actives 74% (n = 2,400);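 active = inhibition above the primary screen limit, the mean inhibition of all tested compounds plus 3 SD, cut at about 25% in these data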
RNase T1 inh = RNase T1 inhibition in TPT1 counter-screen; shares compounds with TPT1 inhibitor; RNase T1 cleavage, fluorescence polarization, 1536-well; inhibition, % at 5 µM; actives 83% (n = 2,400); AID 2153;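 active = inhibition above the solvent-only control well mean plus 3 SD, limit set per screening run, cut at about 23% in these data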;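 note: inhibitors block cleavage so intact labeled substrate keeps polarization high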
A number is an active result; i = inactive; nt = no result given. An excerpt weighted towards active compounds, which were near 2.4% of everything screened.

SMILES	Rin1 Abl inh	Rpn11 inh	HNF4A DNA FP	CSN deneddyl inh	TPT1 inhibitor	Neddyl block	TPT1 inh confirm	RNase T1 inh
COc1ccc(-n2c(/C=C/c3ccc(O)c(OC)c3)nc3ccccc3c2=O)cc1	i	nt	i	i	45	i	57	67
CCOC(=O)c1cccc(C2=C(CNC(=O)c3ccc([N+](=O)[O-])cc3)[C@H]3CC[C@@H](C2)N3Cc2ccccc2)c1	i	i	i	i	nt	i	nt	nt
CN1C(=O)C(=Cc2ccc(N3CCCCC3)o2)C(=O)N(C)C1=S	i	nt	i	i	85	i	105	111
Nc1c(C(=O)NCc2ccco2)c2nc3ccccc3nc2n1Cc1ccccc1	i	i	i	i	i	nt	nt	nt
CN1C(=O)C(=Cc2ccc(SC3CCCCC3)o2)C(=O)N(C)C1=O	i	i	i	i	i	i	nt	nt
COc1cc(OC)c(OC)cc1/C=C1/C(=O)NC(=O)N(Cc2ccccc2)C1=O	i	i	i	i	26	i	30	41
CN(C)c1ccc(/C=C2/C(=O)NC(=O)N(Cc3ccco3)C2=O)cc1	i	i	i	i	26	i	i	26
O=C1NC(=O)N(Cc2ccco2)C(=O)/C1=C\c1cccn1CCOc1ccc(Cl)cc1	i	i	i	i	62	i	i	i
O=c1[nH]c2ccccc2n1C1CCN(Cc2ccc(-c3nc4ccc(F)cc4nc3-c3ccccc3)cc2)CC1	nt	nt	i	i	nt	i	nt	nt
C=CCN1C(=O)/C(=C/c2ccc(N3CCOCC3)o2)C(=O)NC1=S	i	nt	80	103	121	i	143	137
O=c1[nH]c(=O)n(Cc2ccco2)c(O)c1/C=N/N1CCCCC1	i	i	i	i	24	i	29	40
CC(=O)c1c(O)n(C)c(=S)n(-c2ccccc2)c1=O	i	i	i	i	45	i	30	40
O=C1NC(=O)N(c2ccc(F)cc2)C(=O)/C1=C/c1ccc(N2CCOCC2)cc1	i	i	i	i	i	i	nt	nt
O=C1NCN(c2ccccc2)C12CCN(C(CCc1ccccc1)c1nnnn1C1CCCC1)CC2 (stereo not given)	i	i	i	i	nt	i	nt	nt
Cc1cc(C=C(C#N)C#N)ccc1N1CCCC1	i	i	i	i	126	i	120	139
O=C1NCN(c2ccccc2)C12CCN(C(CCc1ccccc1)c1nnnn1C1CCCCC1)CC2 (stereo not given)	i	i	i	i	nt	i	nt	nt
COc1ccc(-c2ccc3c(c2)CNCc2cnnn2-3)cc1	i	i	i	i	nt	nt	nt	nt
Clc1cccc(N2Cc3ccccc3-n3nncc3C2)c1	i	i	i	i	nt	i	nt	nt
COc1cccc(-n2c(/C=C/c3ccc(O)c(O)c3)nc3ccccc3c2=O)c1	i	nt	57	i	55	i	65	68
CCC1C2CC3C4N(C)c5ccccc5C45CC(C2C5O)N3C1O (stereo not given)	i	i	i	i	nt	i	nt	nt
COC(=O)C1=C(c2ccc(OC(F)(F)F)cc2)C[C@@H]2CC[C@H]1N2C(=O)NCc1cc(C)oc1C(F)(F)F	i	i	i	i	nt	i	nt	nt
c1cc2c(cc1-c1ccc3c(c1)OCO3)CNCc1cnnn1-2	i	i	i	i	nt	nt	nt	nt
Cc1cccc(OCCn2cccc2/C=C2/C(=O)NC(=O)N(Cc3ccco3)C2=O)c1	i	i	i	i	29	i	i	24
CN1C(=O)/C(=C\N2CCc3ccccc32)C(=O)NC1=S	i	i	i	i	i	i	nt	nt
COc1cccc(C(c2nnnn2Cc2ccccc2)N2CCC3(CC2)C(=O)NCN3c2ccccc2)c1OC (stereo not given)	i	i	i	i	nt	i	nt	nt
SMILES	Rin1 Abl inh	Rpn11 inh	HNF4A DNA FP	CSN deneddyl inh	TPT1 inhibitor	Neddyl block	TPT1 inh confirm	RNase T1 inh
CC1=NNC(=O)C1Br (stereo not given)	i	i	i	i	nt	i	nt	nt
Cc1ccc(/C=C2/C(=O)NC(=O)N(CCc3ccc(F)cc3)C2=O)o1	i	i	i	i	27	i	i	i
CCCCN=Cc1c(O)n(-c2c(C)cc(C)cc2C)c(=O)[nH]c1=O	i	i	i	i	33	i	34	45
Cc1ccc(N2C(=O)NC(=O)/C(=C\c3cc(C)n(-c4sc5c(c4C#N)CCCC5)c3C)C2=O)cc1	i	i	i	i	26	i	36	50
O=C1NC(=O)N(c2ccccc2)C(=O)/C1=C/c1ccoc1	i	i	i	44	113	i	60	74
CCN1C(=O)C(=C/C=C/c2ccco2)C(=O)N(CC)C1=S	i	nt	i	i	81	i	100	104
Cc1ccc(N2C(=O)NC(=O)/C(=C\c3ccc([N+](=O)[O-])o3)C2=O)cc1	nt	nt	nt	nt	29	nt	50	i
O=C1NC(=S)N(c2ccc(F)cc2)C(=O)/C1=C/c1ccccc1O	i	i	i	i	i	i	nt	nt
O=C1NC(=S)N(c2ccc(Br)cc2)C(=O)/C1=C/N1CCN(C(=O)c2ccco2)CC1	i	nt	49	57	86	i	37	52
COc1ccc(N2C(=O)/C(=C/c3cccs3)C(=O)NC2=S)cc1	i	i	i	i	i	i	nt	nt
O=C1c2ccccc2-n2nnc(-c3ccccc3)c2C2c3cc(Br)ccc3CCN12 (stereo not given)	i	i	i	i	nt	i	nt	nt
Cc1ccccc1N1C(=O)NC(=O)/C(=C\c2ccc3c(c2)CCCN3Cc2ccccc2)C1=O	i	nt	i	i	61	i	154	145
CC(=O)OC1C(=O)OCC23CCC4(C)OC4C2OC2CC(OC(=O)C=CC=CC(=O)OCCC1C)C3(C)C21CO1 (stereo not given)	i	i	i	i	nt	i	nt	nt
O=C1NC(=O)N(c2ccc3c(c2)OCO3)C(=O)/C1=C\c1ccsc1	i	i	i	i	i	i	nt	nt
O=c1[nH]c(=O)n(Cc2ccccc2Cl)c(O)c1/C=C1/C=CC=N1	i	i	i	i	29	i	i	23
CCN(CC)c1ccc(/C=C2\C(=O)NC(=S)N(c3ccc(OC)cc3OC)C2=O)o1	i	nt	i	i	141	i	150	142
COc1ccc(Cn2c(O)c(C=NCCCn3ccnc3)c(=O)[nH]c2=O)cc1	i	i	i	i	i	i	nt	nt
COc1ccc(N2C(=O)NC(=O)/C(=C\c3cn(CC(=O)N4CCOCC4)c4ccccc34)C2=O)c(OC)c1	i	i	i	i	i	i	nt	nt
Cc1cccc(N2C(=O)NC(=O)/C(=C\c3cnc(-c4ccccc4)nc3)C2=O)c1	i	i	i	i	i	i	nt	nt
COc1ccc(N2C(=O)/C(=C/c3ccc(N(C)C)o3)C(=O)NC2=S)cc1	i	nt	i	i	134	i	142	138
